In ChEMBL document CHEMBL1148625, “3-(1,1-dioxo-2H-(1,2,4)-benzothiadiazin-3-yl)-4-hydroxy-2(1H)-quinolinones, potent inhibitors of hepatitis C virus RNA-dependent RNA polymerase” (J Med Chem, 2006):

Assays:
[1] = molecular target: RNA-directed RNA polymerase (Hepacivirus hominis, UniProt O39930); assay: Inhibitory activity against HCV delta 21 NS5B RNA polymerase by SPA assay; parameters: species or system Hepatitis C virus subtype 1b
[2] = molecular target: RNA-directed RNA polymerase (Hepacivirus hominis) (UniProt O39930); assay: Inhibition of HCV RNA replication in Huh7 cells; format: functional, cell-based; conditions: Huh-7
Outline: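 Huh-7 subgenomic replicon cells were seeded at 3 × 10³/well in DMEM with 10% FCS, 1% NEAA and 1 mg/mL G418, and allowed 4 h to attach. Eleven 2.5-fold DMSO dilutions were added (final 10,000 to 1.0 nM) and cells incubated 40 h. Neo RNA was measured by TaqMan RT-PCR, normalised to cyclophilin against DMSO controls; n = 8 wells per dilution.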

[3] = Volume of distribution in Sprague-Dawley rat at 0.8 mg/kg, iv or 5.8 mg/kg, po; format: ADME, organism-based; conditions: in vivo, read-out: Vdss
Outline: (§1)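 Single-dose pharmacokinetics in the named species, given iv and orally at the stated doses. Plasma Cmax, half-life, clearance, steady-state volume of distribution and oral bioavailability were reported as mean values.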

[4] = Cmax in Beagle dog at 0.8 mg/kg, iv or 1.8 mg/kg, po; format: ADME, organism-based, Canis lupus familiaris; conditions: in vivo
Outline: (§2)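 Single-dose administration, given both intravenously and orally, to Sprague-Dawley rats, beagle dogs or cynomolgus monkeys. Plasma pharmacokinetic parameters are reported as means: Cmax in ng/mL, terminal half-life in min, clearance in mL/min/kg, steady-state volume of distribution in L/kg, and oral bioavailability F in %.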

[5] = Clearance in Beagle dog at 0.8 mg/kg, iv or 1.8 mg/kg, po; format: ADME, organism-based, Canis lupus familiaris; conditions: in vivo; outline: as §2
[6] = Half life in Sprague-Dawley rat at 0.8 mg/kg, iv or 5.8 mg/kg, po; format: ADME, organism-based; conditions: in vivo; outline: as §1
[7] = Volume of distribution in Beagle dog at 0.8 mg/kg, iv or 1.8 mg/kg, po; format: ADME, organism-based, Canis lupus familiaris; conditions: in vivo, read-out: Vdss; outline: as §2
[8] = Clearance in Sprague-Dawley rat at 0.8 mg/kg, iv or 5.8 mg/kg, po; format: ADME, organism-based; conditions: in vivo; outline: as §1
[9] = Half life in Beagle dog at 0.8 mg/kg, iv or 1.8 mg/kg, po; format: ADME, organism-based, Canis lupus familiaris; conditions: in vivo; outline: as §2
[10] = Oral bioavailability in Sprague-Dawley rat at 0.8 mg/kg, iv or 5.8 mg/kg, po; format: ADME, organism-based; conditions: in vivo; outline: as §1
[11] = Oral bioavailability in Beagle dog at 0.8 mg/kg, iv or 1.8 mg/kg, po; format: ADME, organism-based, Canis lupus familiaris; conditions: in vivo; outline: as §2
[12] = Oral bioavailability in Sprague-Dawley rat at 1.2 mg/kg, iv or 3.7 mg/kg, po; format: ADME, organism-based; conditions: in vivo; outline: as §2
[13] = Cmax in Beagle dog at 0.9 mg/kg, iv or 3.6 mg/kg, po; format: ADME, organism-based, Canis lupus familiaris; conditions: in vivo; outline: as §1
[14] = Clearance in cynomolgus monkey at 1.0 mg/kg, iv or 3.6 mg/kg, po; format: ADME, organism-based, Macaca fascicularis; conditions: in vivo; outline: as §1
[15] = Cmax in Sprague-Dawley rat at 1.2 mg/kg, iv or 3.7 mg/kg, po; format: ADME, organism-based; conditions: in vivo; outline: as §2
[16] = Half life in Beagle dog at 0.9 mg/kg, iv or 3.6 mg/kg, po; format: ADME, organism-based, Canis lupus familiaris; conditions: in vivo; outline: as §1
[17] = Volume of distribution in cynomolgus monkey at 1.0 mg/kg, iv or 3.6 mg/kg, po; format: ADME, organism-based, Macaca fascicularis; conditions: in vivo, read-out: Vdss; outline: as §1
[18] = Oral bioavailability in Beagle dog at 0.9 mg/kg, iv or 3.6 mg/kg, po; format: ADME, organism-based, Canis lupus familiaris; conditions: in vivo; outline: as §1
[19] = Oral bioavailability in cynomolgus monkey at 1.0 mg/kg, iv or 3.6 mg/kg, po; format: ADME, organism-based, Macaca fascicularis; conditions: in vivo; outline: as §1
[20] = Volume of distribution in Beagle dog at 0.9 mg/kg, iv or 3.6 mg/kg, po; format: ADME, organism-based, Canis lupus familiaris; conditions: in vivo, read-out: Vdss; outline: as §1
[21] = Half life in Sprague-Dawley rat at 1.2 mg/kg, iv or 3.7 mg/kg, po; format: ADME, organism-based; conditions: in vivo; outline: as §2
[22] = Volume of distribution in Sprague-Dawley rat at 1.2 mg/kg, iv or 3.7 mg/kg, po; format: ADME, organism-based; conditions: in vivo, read-out: Vdss; outline: as §2
[23] = Clearance in Beagle dog at 0.9 mg/kg, iv or 3.6 mg/kg, po; format: ADME, organism-based, Canis lupus familiaris; conditions: in vivo; outline: as §1
[24] = Clearance in Sprague-Dawley rat at 1.2 mg/kg, iv or 3.7 mg/kg, po; format: ADME, organism-based; conditions: in vivo; outline: as §2
[25] = Half life in cynomolgus monkey at 1.0 mg/kg, iv or 3.6 mg/kg, po; format: ADME, organism-based, Macaca fascicularis; conditions: in vivo; outline: as §1
[26] = Cmax in cynomolgus monkey at 1.0 mg/kg, iv or 3.6 mg/kg, po; format: ADME, organism-based, Macaca fascicularis; conditions: in vivo; outline: as §1
[27] = Volume of distribution in cynomolgus monkey at 1.8 mg/kg, iv or 1.6 mg/kg, po; format: ADME, organism-based, Macaca fascicularis; conditions: in vivo, read-out: Vdss; outline: as §2
[28] = Oral bioavailability in Beagle dog at 0.9 mg/kg, iv or 1.1 mg/kg, po; format: ADME, organism-based, Canis lupus familiaris; conditions: in vivo
Outline: (§3)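 Single-dose study, with separate intravenous and oral administrations at the listed mg/kg. Plasma concentrations were followed over time, and mean values were derived for Cmax, T1/2, clearance (mL/min/kg), Vdss (L/kg) and oral bioavailability (%).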

[29] = Clearance in Sprague-Dawley rat at 1.3 mg/kg, iv or 7.7 mg/kg, po; format: ADME, organism-based; conditions: in vivo
Outline: (§4)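 Single intravenous or oral doses given to Sprague-Dawley rats. Values are reported as means: Cmax (ng/mL), half-life (min), plasma clearance (mL/min/kg), steady-state volume of distribution (L/kg) and oral bioavailability F (%).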

[30] = Volume of distribution in Beagle dog at 0.9 mg/kg, iv or 1.1 mg/kg, po; format: ADME, organism-based, Canis lupus familiaris; conditions: in vivo, read-out: Vdss; outline: as §3
[31] = Clearance in Beagle dog at 0.9 mg/kg, iv or 1.1 mg/kg, po; conditions: in vivo
[32] = Half life in Beagle dog at 0.9 mg/kg, iv or 1.1 mg/kg, po; format: ADME, organism-based, Canis lupus familiaris; conditions: in vivo; outline: as §3
[33] = Cmax in Beagle dog at 0.9 mg/kg, iv or 1.1 mg/kg, po; format: ADME, organism-based, Canis lupus familiaris; conditions: in vivo; outline: as §3
[34] = Oral bioavailability in Sprague-Dawley rat at 1.3 mg/kg, iv or 7.7 mg/kg, po; format: ADME, organism-based; conditions: in vivo; outline: as §4
[35] = Oral bioavailability in cynomolgus monkey at 1.8 mg/kg, iv or 1.6 mg/kg, po; format: ADME, organism-based, Macaca fascicularis; conditions: in vivo; outline: as §2
[36] = Clearance in cynomolgus monkey at 1.8 mg/kg, iv or 1.6 mg/kg, po; format: ADME, organism-based, Macaca fascicularis; conditions: in vivo; outline: as §2
[37] = Volume of distribution in Sprague-Dawley rat at 1.3 mg/kg, iv or 7.7 mg/kg, po; format: ADME, organism-based; conditions: in vivo, read-out: Vdss; outline: as §4
[38] = Cmax in cynomolgus monkey at 1.8 mg/kg, iv or 1.6 mg/kg, po; format: ADME, organism-based, Macaca fascicularis; conditions: in vivo; outline: as §2
[39] = Half life in Sprague-Dawley rat at 1.3 mg/kg, iv or 7.7 mg/kg, po; format: ADME, organism-based; conditions: in vivo; outline: as §4
[40] = Half life in cynomolgus monkey at 1.8 mg/kg, iv or 1.6 mg/kg, po; format: ADME, organism-based, Macaca fascicularis; conditions: in vivo; outline: as §2
[41] = Cmax in Sprague-Dawley rat at 1.3 mg/kg, iv or 7.7 mg/kg, po; format: ADME, organism-based; conditions: in vivo; outline: as §4

RNA-directed RNA polymerase, sequence (O39930 whole entry): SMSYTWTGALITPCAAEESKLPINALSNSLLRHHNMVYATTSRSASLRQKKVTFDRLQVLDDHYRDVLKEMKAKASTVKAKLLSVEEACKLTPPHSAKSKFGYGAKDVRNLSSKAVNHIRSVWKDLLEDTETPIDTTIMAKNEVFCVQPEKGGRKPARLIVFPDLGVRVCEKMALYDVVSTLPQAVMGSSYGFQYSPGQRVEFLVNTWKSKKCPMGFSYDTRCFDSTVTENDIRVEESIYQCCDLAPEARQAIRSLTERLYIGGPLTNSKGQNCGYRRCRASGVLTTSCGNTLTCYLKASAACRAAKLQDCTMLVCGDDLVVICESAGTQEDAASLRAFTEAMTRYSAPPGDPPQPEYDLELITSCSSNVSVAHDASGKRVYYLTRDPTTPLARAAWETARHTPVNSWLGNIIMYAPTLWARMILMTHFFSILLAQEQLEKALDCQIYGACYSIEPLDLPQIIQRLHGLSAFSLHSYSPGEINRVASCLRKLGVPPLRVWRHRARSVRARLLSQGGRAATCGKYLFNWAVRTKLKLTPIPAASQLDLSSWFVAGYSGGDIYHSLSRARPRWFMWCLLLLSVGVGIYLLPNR
RNA-directed RNA polymerase (Hepacivirus hominis), sequence (O39930 1-591): as the sequence (O39930 whole entry) above

Nc1ccc2c(c1)c(O)c(C1=NS(=O)(=O)c3ccccc3N1)c(=O)n2CCC1CC1
IC50 [1]: 32 nM | EC90 [2]: 593 nM

O=c1c(C2=NS(=O)(=O)c3ccccc3N2)c(O)c2ccccc2n1CC1CCC1
EC90 [2]: 1190 nM

CC(C)CCn1c(=O)c(C2=NS(=O)(=O)c3ccccc3N2)c(O)c2ccccc21
Vd [3]: 0.44 L/kg | Cmax [4]: 2230 ng/mL | clearance [5]: 0.5 mL/min/kg | half-life [6]: 0.607 h | EC90 [2]: 1420 nM | Vd [7]: 0.53 L/kg | clearance [8]: 10.1 mL/min/kg | half-life [9]: 14.3 h | bioavailability [10]: 70% | bioavailability [11]: 89%

CC(C)CCn1c(=O)c(C2=NS(=O)(=O)c3ccccc3N2)c(O)c2cc(F)ccc21
EC90 [2]: 4950 nM

CC(C)CCn1c(=O)c(C2=NS(=O)(=O)c3ccccc3N2)c(O)c2cc(OCC#N)ccc21
EC90 [2]: 1610 nM

CC(C)CCn1c(=O)c(C2=NS(=O)(=O)c3ccccc3N2)c(O)c2cc(Cl)ccc21
IC50 [1]: 43 nM | EC90 [2]: 3830 nM

Cc1ccc2c(c1)c(O)c(C1=NS(=O)(=O)c3ccccc3N1)c(=O)n2CCC(C)C
bioavailability [12]: 100% | Cmax [13]: 1960 ng/mL | clearance [14]: 5.32 mL/min/kg | Cmax [15]: 1220 ng/mL | IC50 [1]: 47 nM | half-life [16]: 9.06 h | Vd [17]: 0.34 L/kg | EC90 [2]: 831 nM | bioavailability [18]: > 50% | bioavailability [19]: > 53% | Vd [20]: 0.72 L/kg | half-life [21]: 5.29 h | Vd [22]: 0.81 L/kg | clearance [23]: 1.09 mL/min/kg | clearance [24]: 1.65 mL/min/kg | half-life [25]: 0.828 h | Cmax [26]: 2140 ng/mL

O=c1c(C2=NS(=O)(=O)c3ccccc3N2)c(O)c2ccccc2n1-c1ccccc1
EC90 [2]: 1870 nM

O=c1c(C2=NS(=O)(=O)c3ccccc3N2)c(O)c2ccccc2n1CCC1CC1
Vd [27]: 0.19 L/kg | bioavailability [28]: 100% | clearance [29]: 1.7 mL/min/kg | Vd [30]: 0.15 L/kg | clearance [31]: 0.47 mL/min/kg | half-life [32]: 4.82 h | Cmax [33]: 5400 ng/mL | bioavailability [34]: 78% | bioavailability [35]: > 40% | clearance [36]: 1.73 mL/min/kg | IC50 [1]: 13 nM | EC90 [2]: 808 nM | Vd [37]: 0.25 L/kg | Cmax [38]: 7920 ng/mL | half-life [39]: 1.87 h | half-life [40]: 1.35 h | Cmax [41]: 6460 ng/mL

CC(C)CCn1c(=O)c(C2=NS(=O)(=O)c3ccccc3N2)c(O)c2c(F)cccc21
EC90 [2]: 2070 nM

CCCCn1c(=O)c(C2=NS(=O)(=O)c3ccccc3N2)c(O)c2ccccc21
IC50 [1]: 200 nM | EC90 [2]: 3760 nM

CC(C)CCn1c(=O)c(C2=NS(=O)(=O)c3ccccc3N2)c(O)c2cc(NCC(=O)O)ccc21
EC90 [2]: 9610 nM

CCOC(=O)CNc1ccc2c(c1)c(O)c(C1=NS(=O)(=O)c3ccccc3N1)c(=O)n2CCC(C)C
EC90 [2]: 998 nM

O=C(O)CCCn1c(=O)c(C2=Nc3ccccc3S(=O)(=O)N2)c(O)c2ccccc21
IC50 [1]: > 10000 nM

O=c1c(C2=NS(=O)(=O)c3ccccc3N2)c(O)c2ccccc2n1Cc1ccncc1
IC50 [1]: 61 nM

CC(C)CCn1c(=O)c(C2=Nc3ccccc3S(=O)(=O)N2)c(O)c2cc(F)ccc21
IC50 [1]: 20 nM

CC(Br)CCn1c(=O)c(C2=Nc3ccccc3S(=O)(=O)N2)c(O)c2ccccc21 (configuration not stated)
IC50 [1]: 290 nM

CC(C)CCn1c(=O)c(C2=Nc3ccccc3S(=O)(=O)N2)c(O)c2cc(OCc3ccccc3)ccc21
IC50 [1]: 3950 nM
